Screening data deposited in PubChem BioAssay by The Scripps Research Institute Molecular Screening Center.
TAAR1 ag: human TAAR1 agonism | Q96RJ0 | activation, % at 3 µM | 0.99% of 360,000 active | CHO RD-HGA16 TAAR1, Fluo-8 calcium fluorescence; vehicle wells 0%, saturating PEA agonist 100%;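 active means activation above the mean activation of all test compounds in the run plus 3 SD, cut at about 38% in these data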
Target sequence (Q96RJ0 whole entry, looked up): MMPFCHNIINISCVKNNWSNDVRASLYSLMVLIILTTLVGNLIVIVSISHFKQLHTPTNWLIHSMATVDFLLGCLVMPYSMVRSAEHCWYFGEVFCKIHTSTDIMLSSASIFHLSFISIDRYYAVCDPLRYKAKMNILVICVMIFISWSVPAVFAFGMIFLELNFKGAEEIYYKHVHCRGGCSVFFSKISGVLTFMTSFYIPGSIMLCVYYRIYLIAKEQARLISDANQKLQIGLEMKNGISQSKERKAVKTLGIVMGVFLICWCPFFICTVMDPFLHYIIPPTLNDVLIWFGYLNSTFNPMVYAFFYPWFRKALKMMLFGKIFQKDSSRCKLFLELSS
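Repeats: no replicates (n 1) | Material: CHO-derived RD-HGA16 cells with stable Gα16 and human TAAR1 | Technique: Kinetic Fluo-8 calcium fluorescence | Schedule: 17-24 h seeding, 75 min 37 °C dye, 30 min RT | Evaluation: % activation from peak over basal fluorescence ratio, DMSO-to-PEA scaled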
OX1R antag-1: blocks the human orexin 1 receptor; OX1R-expressing cells, FRET antagonist read-out; AID 485270; 1.8% of 330,000 active; inhibition, % at 6.6 µM; in the data active means inhibition mostly above about 38%, no sharp cut-off; inactive means mostly below about 40%
GPR7 antag: human neuropeptides B/W receptor 1 antagonism; GPR7-expressing cells, fluorescence antagonist assay; inhibition, % at 4.4 µM; 1.1% of 290,000 active; AID 1861; in the data active means inhibition above about 16%, passing the limit was not always enough;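 further: cells stimulated with the agonist NPW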
Target sequence (P48145 whole entry, looked up): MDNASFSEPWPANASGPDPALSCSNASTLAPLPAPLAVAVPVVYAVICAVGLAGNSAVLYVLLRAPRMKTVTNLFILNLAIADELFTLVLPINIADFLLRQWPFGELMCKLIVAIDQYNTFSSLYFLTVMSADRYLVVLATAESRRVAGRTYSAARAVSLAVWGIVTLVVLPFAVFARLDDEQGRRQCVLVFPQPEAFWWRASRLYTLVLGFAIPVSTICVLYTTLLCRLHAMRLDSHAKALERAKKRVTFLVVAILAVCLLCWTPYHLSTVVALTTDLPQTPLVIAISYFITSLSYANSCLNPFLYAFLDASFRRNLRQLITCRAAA
TAAR1 antagonist: human TAAR1 antagonism. Q96RJ0. CHO RD-HGA16 TAAR1, Fluo-8 calcium fluorescence, antagonist. inhibition, % at 3 µM. 1.5% of 360,000 active;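 active means inhibition above a per-plate cutoff, the mean inhibition of test compounds on that plate plus 3 SD, cut at about 49% in these data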
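Assay system: RD-HGA16 CHO cells with stable hTAAR1 and Gα16 / Reagent: EC80 β-phenethylamine stimulus / Doses: 3 µM, single point / Timing: dye loading 75 min at 37 °C, then 30 min room temperature / Measured by: Fluo-8 intracellular calcium dye fluorescence, real-time kinetic reads / Controls: vehicle wells and EC80 agonist wells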
CHO parental Ca: counter-screen for OX1R antagonists: effect in parental CHO cells; parental CHO-K1, ATP-induced calcium, Fluo-8 fluorescence; 0.63% of 330,000 active; AID 463079; inhibition, % at 5.6 µM;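 active means inhibition above that plate's mean sample inhibition plus 3 SD, cut at about 26% in these data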
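Assay system – parental CHO cells · Reagent – ATP stimulus · Detection – intracellular calcium via Fluo-8 no-wash fluorescent dye · Evaluation – percent inhibition of ATP-evoked calcium rise, normalized to controls · Controls – ATP wells versus no-ATP DMSO wells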
OX1R antag-2: blocks the human orexin 1 receptor | AID 434989 | CHO/OX1R cells, Fluo-8 calcium fluorescence, orexin A | inhibition, % at 5 µM | O43613 | 0.43% of 330,000 active;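 active means inhibition above its plate's threshold, mean inhibition of all tested compounds on the plate plus 3 SD, cut at about 37% in these data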
nonsel antag count: nonselective antagonism, TAAR1 counter-screen; inhibition, % at 3 µM; 77% of 2,400 active; counterscreen cell line, calcium fluorescence, antagonist mode; AID 651780; shares compounds with TAAR1 antagonist; in the data active means inhibition above about 22%;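 further: CHO-Ga16 host cells stimulated with ATP at an EC80 level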
TAAR1 antag conf: human TAAR1 antagonism, confirmed; shares compounds with TAAR1 antagonist; TAAR1-expressing cells, fluorescence antagonist read-out; inhibition, % at 3 µM; 40% of 2,400 active; AID 651785; in the data active means inhibition above about 49%;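 further: CHO-Ga16 host cells challenged with agonist PEA near its EC80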
Ga16 nonsel ag: nonselective Ga16 agonist in TAAR1 antagonist counter-screen; shares compounds with TAAR1 antagonist; Ga16-expressing cells, calcium fluorescence, agonist counterscreen; 18% of 2,400 active; AID 651953; activation, % at 3 µM; in the data active means activation above about 12%
TAAR1 ag count: TAAR1 agonism, antagonist counter-screen; hTAAR1 cell line, fluorescence activation, agonist mode; activation, % at 3 µM; AID 651955; shares compounds with TAAR1 antagonist; 2% of 2,400 active; in the data active means activation above about 37%;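 further: CHO cells stably expressing TAAR1 with calcium dye readout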
Each line names hits and unclear results; the compound was inactive in the other large screens (follow-up assays come after a bar, where shown). In the library only some 4.6% were active in any assay of this set; here they are far more common.

O=C(Nc1cccc(NC(=O)c2sc3ccccc3c2Cl)c1)c1ccco1	OX1R antag-1 76, TAAR1 antagonist 55 | nonsel antag count inactive | TAAR1 antag conf inactive | Ga16 nonsel ag inactive | TAAR1 ag count inactive
COc1ccc(-c2ccc(C(=O)NCC3CCOCC3)c3occc23)c(C)c1	TAAR1 antagonist 59 (no result: OX1R antag-1, GPR7 antag, CHO parental Ca, OX1R antag-2) | nonsel antag count 32 | TAAR1 antag conf 58 | Ga16 nonsel ag inactive | TAAR1 ag count inactive
COC(=O)C1=C(C)N(Cc2ccccc2C(F)(F)F)C(=NCC2CC2)NC1c1ccc(F)cc1 (centres undefined)	none (no result: OX1R antag-1, GPR7 antag, CHO parental Ca, OX1R antag-2)
COc1ccc(CCNC(=O)C(=O)NCC2CCCN2S(=O)(=O)c2cc(C)ccc2C)cc1 (centres undefined)	TAAR1 antagonist 72.8 (no result: GPR7 antag) | nonsel antag count 27.9 | TAAR1 antag conf 53.3 | Ga16 nonsel ag inactive | TAAR1 ag count inactive
Cc1cccc(C(=O)Nc2ccc(C(=O)/C=C/c3cccnc3)cc2)c1	TAAR1 antagonist 60.3 | nonsel antag count 33.1 | TAAR1 antag conf 54.0 | Ga16 nonsel ag 12.7 | TAAR1 ag count inactive
O=C(c1cc(-c2ccncc2)nc2ccccc12)N1CCN(S(=O)(=O)/C=C/c2ccccc2)CC1	TAAR1 antagonist 70 | nonsel antag count 29 | TAAR1 antag conf inactive | Ga16 nonsel ag inactive | TAAR1 ag count inactive
O=C1Nc2ccccc2C(O)(C(=O)NC2CC2)N1c1ccc(Cl)c(Cl)c1 (centres undefined)	none
CC(=O)N1c2ccc(S(=O)(=O)N3CCC(C(=O)Nc4cccc(C)c4)CC3)cc2CC1C (centres undefined)	none
CCC(=O)c1ccc(OCC(=O)Nc2nc(-c3cccnc3)cs2)cc1	TAAR1 antagonist 74 (no result: GPR7 antag) | nonsel antag count 37 | TAAR1 antag conf 55 | Ga16 nonsel ag inactive | TAAR1 ag count inactive
O=C(Nc1cccc(NC(=O)c2ccc(-c3cccc(Br)c3)o2)c1)c1ccco1	TAAR1 antagonist 52 | nonsel antag count 25 | TAAR1 antag conf inactive | Ga16 nonsel ag inactive | TAAR1 ag count inactive
O=C(CCN1C(=O)c2ccccc2C1=O)N1CCOCC1	none
O=C(Nc1cc([N+](=O)[O-])ccc1O)c1cccc(C(=O)Nc2cc([N+](=O)[O-])ccc2O)c1	none
Oc1c(N=NC(=S)Nc2ccccc2F)c2ccccc2n1Cc1ccccc1F	TAAR1 antagonist 54 | nonsel antag count inactive | TAAR1 antag conf inactive | Ga16 nonsel ag inactive | TAAR1 ag count inactive
O=C(NCc1ccccc1)C1CCCN(S(=O)(=O)c2cccc3nsnc23)C1 (centres undefined)	none
O=C(CC12CC3CC(CC(C3)C1)C2)Nc1cccc2ncccc12	none
COc1cccc(C(=O)N2CCC[C@@H]2C(=O)N2CCC[C@H]2C(=O)NCc2ccccc2)c1	none (no result: OX1R antag-1, GPR7 antag, CHO parental Ca, OX1R antag-2)
COc1ccc(OCCn2c(=N)n(CCO)c3ccccc32)cc1	none
CCOC(=O)c1c(C)[nH]c(C(=O)N/N=C\c2ccccc2Cl)c1C	TAAR1 antagonist 55 | nonsel antag count 38 | TAAR1 antag conf 56 | Ga16 nonsel ag inactive | TAAR1 ag count inactive
CCc1nc2c(OCc3cccc(Cl)c3)cccn2c1N(C)C(=O)c1ccco1	none (no result: OX1R antag-1, GPR7 antag, CHO parental Ca, OX1R antag-2)
COC(=O)C(c1ccccc1)C(CC(=O)c1ccccc1)c1ccccc1 (centres undefined)	TAAR1 antagonist 76 (no result: OX1R antag-1, GPR7 antag, CHO parental Ca, OX1R antag-2) | nonsel antag count inactive | TAAR1 antag conf inactive | Ga16 nonsel ag inactive | TAAR1 ag count inactive
O=c1c2ccccc2nc(/C=C/c2cccc([N+](=O)[O-])c2)n1CCO	none
COc1ccc(-c2nc(C#N)c(NCc3ccccc3Cl)o2)cc1	TAAR1 antagonist 53 | nonsel antag count inactive | TAAR1 antag conf inactive | Ga16 nonsel ag inactive | TAAR1 ag count inactive
O=c1c2ccccc2nc(/C=C/c2cccnc2)n1CCc1ccccc1	TAAR1 antagonist 60 | nonsel antag count inactive | TAAR1 antag conf inactive | Ga16 nonsel ag inactive | TAAR1 ag count inactive
CC1=C(C(=O)N(C)C)CC(CC(=O)NCCCN(C)C)C(=O)N1CCCN1CCCC1=O (centres undefined)	none (no result: OX1R antag-1, GPR7 antag, CHO parental Ca, OX1R antag-2)
O=C1NC(=S)N/C1=C\c1cccc([N+](=O)[O-])c1	none
CCOC(=O)CSc1nnc(CNc2ccc(Cl)cc2)n1Cc1ccccc1	none
CN1CCN(c2ncnc3c2c(-c2ccccc2)cn3-c2ccc(F)cc2)CC1	TAAR1 antagonist 60 | nonsel antag count inactive | TAAR1 antag conf 53 | Ga16 nonsel ag inactive | TAAR1 ag count inactive
CCCC1NC(=O)c2cc3ccccc3cc2-n2c1nc1cc(Cl)ccc1c2=O (centres undefined)	none (no result: OX1R antag-1, GPR7 antag, CHO parental Ca, OX1R antag-2)
Cc1nc2scc(-c3ccccc3)c2c(=O)n1N=C1C=CC(=O)C=C1	TAAR1 antagonist 62 (no result: OX1R antag-1, CHO parental Ca, OX1R antag-2) | nonsel antag count 56 | TAAR1 antag conf 54 | Ga16 nonsel ag inactive | TAAR1 ag count inactive
O=S(=O)(c1ccccc1)N1CCCc2nc(-c3ccc(F)cc3)ccc21	none (no result: OX1R antag-1, GPR7 antag, CHO parental Ca, OX1R antag-2)
OCC[C@@H]1C[C@H](O)[C@@H](O)[C@@]2(OCc3ccc(CO)cc32)O1	none (no result: OX1R antag-1, GPR7 antag, CHO parental Ca, OX1R antag-2)
Cc1ccc(S(=O)(=O)N(C)C)cc1NC(=O)CN1C(=O)NC(Cc2ccccc2)C1=O (centres undefined)	none (no result: GPR7 antag)
O=C(NCc1nc2ccccc2[nH]1)C1=C[C@@H](c2csc3ccccc23)C[C@@H](OCc2ccc(CO)cc2)O1	none
CC(C)(C)OC(=O)NCCCC[C@H](NC(=O)c1nc[nH]c1C(=O)N1CCN(C(=O)OC(C)(C)C)CC1)C(=O)OC(C)(C)C	TAAR1 antagonist 50 | nonsel antag count inactive | TAAR1 antag conf inactive | Ga16 nonsel ag inactive | TAAR1 ag count inactive
O=C(c1cc(-c2ccccc2Cl)nc2ccc(Br)cc12)N1CCN(c2ccccn2)CC1	TAAR1 antagonist 59 | nonsel antag count 30 | TAAR1 antag conf inactive | Ga16 nonsel ag inactive | TAAR1 ag count inactive
O=C(c1cc(-c2ccncc2)nc2ccccc12)N1CCN(Cc2ccccc2)CC1	TAAR1 antagonist 57 (no result: GPR7 antag) | nonsel antag count inactive | TAAR1 antag conf inactive | Ga16 nonsel ag 12 | TAAR1 ag count inactive
COC(=O)CCCC[C@@H]1O[C@H](CCc2ccccc2)CC2=C1C(=O)OC(C)(C)O2	TAAR1 antagonist 61 (no result: OX1R antag-1, GPR7 antag, CHO parental Ca, OX1R antag-2) | nonsel antag count 26 | TAAR1 antag conf 50 | Ga16 nonsel ag inactive | TAAR1 ag count inactive
CC(CCn1cccn1)NC(=O)c1cc(COc2ccc(F)cc2F)on1 (centres undefined)	none
C/C(CC(=O)Nc1cccc2c1CCCC2)=N\NC(=O)c1cccc2ccccc12	none
